# MrgX1 agonist = human MrgX1 receptor agonism, primary screen; B-score at 10 µM; 0.44% of 310,000 active; AID 588627; MrgX1-HEK293 cells, Fluo-4 calcium fluorescence, agonist mode; stronger effect = higher value; Q96LB2;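 active means calcium response B-score plate-corrected fluorescence ratio at least 3 library SD, with starting fluorescence B-score inside 5 SD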
#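 Test system: HEK293 cells stably expressing human MrgX1 receptor; Input: fifteen thousand cells per well; Dosing: compound delivered in addition one of three; Schedule: overnight seeding, then 1 h dark dye loading; Technique: Fluo-4 NW calcium fluorescence; Measure: B-scored fluorescence response ratio; Controls: positive and negative controls per plate.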
# RGS4 inh = human RGS4 inhibition | P49798 | HEK293 M3R/RGS4 inducible, Fluo-4 calcium flux; stronger effect = higher value; triggered by carbachol at its EC20 | B-score at 10 µM | 0.45% of 310,000 active;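 active means B-score, a plate-corrected calcium signal, over three deviations above library mean, with baseline fluorescence within five deviations of library mean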;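 further: RGS4 expression induced by doxycycline in cells with stable M3 receptor; B-score is computed from the integrated fluorescence ratio over baseline after carbachol; higher B-score means a larger calcium signal and so more RGS4 inhibition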
# Target sequence (P49798 whole entry, looked up): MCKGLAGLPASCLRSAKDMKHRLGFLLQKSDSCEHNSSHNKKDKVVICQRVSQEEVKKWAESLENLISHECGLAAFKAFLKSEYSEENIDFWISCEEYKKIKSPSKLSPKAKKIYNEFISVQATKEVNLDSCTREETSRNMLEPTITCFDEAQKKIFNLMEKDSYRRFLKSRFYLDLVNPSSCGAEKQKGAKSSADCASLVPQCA
# MrgX1 antag = human MrgX1 receptor antagonism, primary screen; Q96LB2; MRGX1-HEK293 calcium flux, Fluo-4, BAM8-22 antagonism; stronger effect = lower value; B-score at 10 µM; 1.3% of 310,000 active;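 active means calcium-response B-score plate-corrected more than 3 library SD below zero, starting fluorescence within 5 deviations, no agonist response on first addition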;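 further: peak minus trough fluorescence over baseline after final BAM8-22 challenge near maximal dose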
# MrgX1 allo act = human MrgX1 positive allosteric modulation, primary screen; AID 588675; 0.63% of 310,000 active; MrgX1-HEK293, Fluo-4 calcium flux, FDSS; stronger effect = higher value; B-score at 10 µM; Q96LB2;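 active means plate-corrected calcium response at least 3 library SD above typical, normal starting fluorescence, not activating the receptor alone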;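 further: compound read alongside a low EC10 to EC30 dose of BAM8-22 agonist; peak minus trough fluorescence over baseline measured at the second addition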
# RGS4 act = RGS4 potentiation or activation; 0.92% of 310,000 active; HEK293 M3R/inducible RGS4, carbachol calcium flux Fluo4; stronger effect = lower value; B-score at 10 µM;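 active means B-score of the integrated calcium signal more than 4 SD below the library mean, with starting fluorescence not abnormally high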;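 further: negative B-score means reduced calcium response which marks RGS4 activation or potentiation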
#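 test system = M3R-expressing HEK293 line, RGS4 induced by doxycycline | probe or stimulus = carbachol at ECmax as muscarinic agonist stimulus | timing = dye loading 30 min 37 °C, buffer rest 30 min RT | signal = calcium dye Fluo4 fluorescence | evaluation = B score from integrated fluorescence ratio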
# RGS4 activ val = confirmation of RGS4 activators; shares compounds with RGS4 act; HEK293 M3R/RGS4 inducible, carbachol calcium flux Fluo4; inhibition, % at 10 µM; 89% of 1,100 active; AID 602282;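 active means inhibition above 3 SD of the buffer control wells, cut at about 41% in these data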;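 further: signal is the integrated peak-minus-minimum Fluo4 fluorescence over baseline ratio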
# RGS4 act ctr = RGS4 activator counter-screen hit in non-induced cells; 82% of 1,100 active; HEK293 M3R non-induced RGS4, Fluo4 calcium flux; after carbachol challenge at its EC90; shares compounds with RGS4 act; inhibition, % at 10 µM;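 active means inhibition exceeding 3 SD of buffer-only control wells, cut at about 26% in these data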;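 further: percent drop in integrated peak-minus-baseline over baseline Fluo4 ratio after carbachol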
# An asterisk follows results filed as active; i = inactive; · = no result shown. Compounds with a hit are over-represented: about 3.5% of the library has one in this group of screens.
SMILES,MrgX1 agonist,RGS4 inh,MrgX1 antag,MrgX1 allo act,RGS4 act,RGS4 activ val,RGS4 act ctr
Nc1nnnn1/N=C/C=C/c1ccccc1,i,i,i,i,i,·,·
Cc1nnc2ccc(-c3cccc(NS(=O)(=O)c4ccccc4Cl)c3)nn12,i,i,i,i,i,·,·
N#CC(C#N)=c1ccc2c(c1)N1C3=C(CCCC3)CC3CCCCC31N=2 (stereo unspecified),i,i,i,i,-8.2*,84*,84*
O=C1NC2(CCN(Cc3ccccc3)CC2)Oc2ccccc21,i,i,i,i,i,·,·
COc1ccc(C(=O)C2CCCN(C/C=C/c3ccccc3OC)C2)c(OC)c1 (stereo unspecified),i,i,i,i,-9.3*,88*,84*
COc1ccc(N2CCN(c3ncnc4scc(-c5ccccc5)c34)CC2)cc1,i,i,i,i,-7.9*,54*,0
COc1ccccc1NC(=S)N1CCN(C(=O)C2CCCO2)CC1 (stereo unspecified),i,i,i,i,i,·,·
O=C(Nc1ccc(NC(=O)c2ccc(Cl)c(S(=O)(=O)N3CCOCC3)c2)cc1)c1ccccc1,i,i,i,i,i,·,·
COC(=O)Cn1c(=O)n(CCc2ccccc2)c(=O)c2c3c(sc21)CCCC3,i,i,i,i,-7.8*,92*,89*
CN(C)C(CNc1ccc([N+](=O)[O-])cc1C#N)c1ccccc1 (stereo unspecified),i,i,i,i,i,·,·
CCCCNc1c(-c2ccc(OC)c(Sc3ccc(OC)cc3)c2)nc2ccccn12,i,i,i,i,-11*,91*,71*
COc1ccc(NC(=O)CN(C)C(=O)c2ccc(-c3cccc(C(F)(F)F)c3)o2)cc1,i,i,i,i,i,·,·
O=C(OCCN1CCCCC1)C1(c2ccccc2)CCCC1,i,i,i,i,-10*,92*,92*
S=C(NCCSCc1ccc(Cl)c(Cl)c1)Nc1ccccc1,i,i,i,i,-8.3*,90*,71*
O=C(NC1(O)C(=O)c2ccccc2C1=O)c1ccc(C(F)(F)F)cc1,i,i,i,i,-7.6*,0,0
CC1(C)CC(=O)C(CC(=O)NC2CCCc3ccccc32)C(=O)C1 (stereo unspecified),i,i,i,i,i,·,·
OC(C#CCN1CCCC1)(c1ccccc1)c1cccnc1 (stereo unspecified),i,i,i,i,-8.2*,92*,86*
CCc1nnc(SCC(=O)NC2CC2)n1CC,i,i,i,i,i,·,·
COc1ccccc1NC(=O)NCC(c1ccco1)N1CCCCC1 (stereo unspecified),i,i,i,i,i,·,·
CC(Oc1ccccc1)C(=O)NC1CCN(Cc2ccccc2)CC1 (stereo unspecified),i,i,i,i,-8.3*,80*,53*
O=C(NC1CC2CCCC(C1)N2Cc1cccs1)c1ccc([N+](=O)[O-])cc1 (stereo unspecified),i,i,i,i,i,·,·
CC(OC(=O)/C=C/c1ccccc1)C(=O)N1CCc2ccccc21 (stereo unspecified),i,i,i,i,i,·,·
c1ccc2c(c1)CCc1ccccc1C2=C1CCNCC1,i,i,i,i,-12*,94*,94*
O=C1c2cccc3c([N+](=O)[O-])ccc(c23)C(=O)N1c1ccc(Cl)cn1,i,i,i,i,i,·,·
O=C1CC(c2ccco2)Cc2nc(N3CCN(Cc4ccc5c(c4)OCO5)CC3)ncc21 (stereo unspecified),i,i,i,i,-8.9*,88*,65*
COc1cccc(C(N)=O)c1OC(=O)Cc1ccccc1F,i,i,i,i,i,·,·
O=C(O)CN1C(=O)/C(=C\c2cccc(OCc3ccccc3)c2)SC1=S,i,i,i,i,i,·,·
O=[N+]([O-])c1cccc(-c2ccc(/C=N/Nc3nc(N4CCCCC4)nc(N4CCCCC4)n3)o2)c1,i,i,i,i,-13*,81*,84*

# Source: PubChem (Johns Hopkins Ion Channel Center)
